Screening results deposited in PubChem BioAssay by several laboratories.
Cl transport mod – modulates chloride dependent transport by human KCC2. KCC2 cells, thallium flux FluoZin-2 fluorescence. B-score of Tl+ flux slope (higher = more flux/activation; lower = inhibition) at 10 µM. hit rate 2.2% among 190,000;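 active = thallium flux slope and its plate-corrected score both differing from the plate sample mean at a set confidence after two filtering rounds, in either direction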;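 also: slope of fluorescence scaled to starting intensity during 10 to 20 s after thallium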
KCNQ1 inh – blocks the human KCNQ1 potassium channel; AID 2642; P51787; B-score at 10 µM; hit rate 1.3% among 310,000; CHO-K1 KCNQ1, FluxOR thallium flux fluorescence; active compounds read high;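 active = compounds whose thallium flux B-score, printed positive for inhibition, exceeds three library SD while starting fluorescence stays within three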;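 also: channel opened by potassium depolarization with thallium stimulus after 20 min compound exposure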
KCNK3 block – human KCNK3 channel inhibition, primary screen. O14649. CHO-KCNK3 thallium flux, FluxOR fluorescence; active compounds read low. B-score at 10 µM. hit rate 0.84% among 340,000. AID 602410;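 active = B-score under library mean minus 4 SD, starting fluorescence ratio at most library mean plus 5 SD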;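 also: more negative B-score means stronger inhibition of thallium flux through KCNK3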
KCNQ1 pot – human KCNQ1 channel potentiation or activation | AID 2648 | hit rate 0.35% among 310,000 | B-score at 10 µM | CHO-K1 KCNQ1, thallium flux FluxOR fluorescence; active compounds read high;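 active = fluorescence ratio B-score, a plate-corrected score, at least three library SD, with initial intensity B-score within 5 SD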
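assay system = KCNQ1-transfected CHO-K1 cells | medium = assay buffer with matched DMSO | probe or stimulus = depolarizing K+/Tl+ stimulus, K2SO4 and Tl2SO4 each 12.5 mM in 5x stock | dosing = single dose | incubation = dye 90 min, compound 20 min, room temperature | detection = kinetic FluxOR fluorescence, 10 s baseline plus 110 s post-stimulus | evaluation = ratio B score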
hERG protect – hERG (human) protection from proarrhythmic block; CHO-hERG, FluxOR thallium flux, dofetilide IC70 present; AID 1511; hit rate 0.51% among 310,000; activation (rescue from dofetilide block), less the hit threshold, % at 10 µM;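 active = activation above the mean of controls blocked by dofetilide plus 5 SD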;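 also: thallium influx through hERG after potassium depolarization seen as dye fluorescence rise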
KCNK9 block – blocks the human KCNK9 two-pore domain potassium channel; Q9NPC2; HEK293 KCNK9, FluxOR thallium flux fluorescence; active compounds read low; B-score at 10 µM; hit rate 1.2% among 310,000;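 active = ratio B-score over 3 SD below the library mean, with starting fluorescence within 5 SD of its mean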;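 also: negative B-score means less thallium flux so channel inhibition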
Target sequence (Q9NPC2 whole entry, looked up, the tested form may be a part): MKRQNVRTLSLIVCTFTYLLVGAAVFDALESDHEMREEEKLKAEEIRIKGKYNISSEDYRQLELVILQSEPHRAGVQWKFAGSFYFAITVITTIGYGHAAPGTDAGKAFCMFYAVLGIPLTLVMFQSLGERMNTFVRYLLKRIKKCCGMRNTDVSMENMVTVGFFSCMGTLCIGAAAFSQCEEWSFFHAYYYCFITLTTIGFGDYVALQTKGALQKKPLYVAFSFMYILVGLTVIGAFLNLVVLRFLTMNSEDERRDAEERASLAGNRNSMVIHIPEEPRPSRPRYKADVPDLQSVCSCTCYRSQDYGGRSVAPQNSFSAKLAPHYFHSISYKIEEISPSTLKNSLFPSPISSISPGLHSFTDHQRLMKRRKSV
Starred values were filed as active, the others as inactive; i = inactive; . = no result shown. Most compounds without a hit are left out; they make up all but 4.1% or so of the library.

SMILES	Cl transport mod	KCNQ1 inh	KCNK3 block	KCNQ1 pot	hERG protect	KCNK9 block
COc1cc2c3c(c1OC)-c1cc(O)ccc1CC3NCC2 (configuration not stated)	-1.2	i	i	i	-10	i
O=c1[nH]c(=S)n(CCC2=CCCCC2)c(O)c1C=NC1CCN(Cc2ccccc2)CC1	0.027	7*	i	i	-23	i
C(#CCN1CCOCC1)COCC#Cc1ccccc1	0.83	i	i	i	5.3*	i
COc1ccc(CN2CCN(C(=O)Cc3ccccc3)CC2)c(OC)c1	0.01	i	i	i	-4	i
COc1ccc(Cn2c(O)c(C=NCCN3CCOCC3)c(=O)[nH]c2=O)cc1	9.1*	i	i	i	-3	i
CC(=O)c1cn(Cc2ccc(C#N)cc2)c2ccccc12	.	i	i	i	-5	i
Cc1cccn2c(=O)c3c(nc12)N1CCC(Cc2ccccc2)CC1C1(C3)C(=O)N(C)C(=O)N(C)C1=O (configuration not stated)	.	i	i	i	-11	-6.6*
CC1CCCC(C)N1/N=C/c1c[nH]c2ccc(Br)cc12 (configuration not stated)	0.43	6*	i	i	-15	i
CC12CCC3c4ccc(OC(=O)N(CCCl)CCCl)cc4CCC3C1CCC2O (configuration not stated)	.	.	i	.	.	.
Cc1ccccc1NC(=O)c1cc(-c2ccccc2)n(CCCN2CCOCC2)c1C	-1.1	i	i	i	-8	i
O=c1[nH]c(=O)n(Cc2ccc(F)cc2)c(O)c1C=NCCN1CCCCC1	0.64	i	i	i	-9	i
CCCCCn1c(=O)c(C(=O)Nc2ccccc2)c(O)c2ccccc21	.	i	i	i	0	i
CC1C(c2ccccc2)OC(=O)N1C (configuration not stated)	.	.	i	.	.	.
O=C1c2ccccc2C2(c3ccc(Cl)cc3)NCCN12 (configuration not stated)	0.97	i	i	i	4.8*	i
CC1N=C(c2ccccc2Cl)c2cc(Br)ccc2NC1=O (configuration not stated)	.	i	i	i	7.6*	i
CC(C)C[C@H]1C(=O)N2CCCC2[C@]2(O)O[C@](NC(=O)[C@@H]3C=C4c5cccc6[nH]cc(c56)CC4N(C)C3)(C(C)C)C(=O)N12 (some centres not stated)	-0.64	8*	i	i	-10	i
Cc1ccc(NC(=O)[C@@H](NC(=O)N2C[C@H]3C[C@@H](C2)c2cccc(=O)n2C3)C(C)C)cc1	.	i	i	i	-6	i
O=C1NC(=S)NC(=O)C1=Cc1c(Cl)cccc1Cl	.	.	i	.	.	.
CC12CCC(=O)C=C1CCC1C2CCC2(C)C(O)CCC12 (configuration not stated)	-0.42	.	i	.	.	.
CC(=O)C1C2c3ccccc3O[C@@]1(C)N=c1s/c(=C/c3ccoc3)c(=O)n12 (some centres not stated)	-1.6	7*	i	i	-5	i
CC(=O)OC(C)(C)/C=C/C(=O)[C@](C)(O)[C@H]1[C@H](O)C[C@@]2(C)[C@@H]3CC=C4[C@H](C[C@H](O)C(=O)C4(C)C)[C@]3(C)C(=O)C[C@]12C	1.3	.	i	.	.	.
Cc1ccccc1N1C(=O)/C(=C/c2ccco2)C(=O)NC1=S	.	i	.	i	13*	i
CCOc1ccccc1CN1C2CCC1CC(c1ccc(C)cc1)C2 (configuration not stated)	.	12*	i	i	-12	i
O=[N+]([O-])/C=C/c1c(Cl)cccc1Cl	.	.	i	.	.	.
Clc1cc(Cl)c(-c2cc(Cl)c(Cl)cc2Cl)cc1Cl	.	.	i	.	.	.
SMILES	Cl transport mod	KCNQ1 inh	KCNK3 block	KCNQ1 pot	hERG protect	KCNK9 block
C=C(C)[C@@]12OC3(c4ccccc4)O[C@@H]1C1[C@@H]4O[C@]4(CO)[C@@H](O)[C@]4(O)C(=O)C(C)=C[C@H]4[C@@]1(O3)[C@H](C)[C@H]2OC(=O)/C=C/C=C/c1ccccc1 (some centres not stated)	.	i	i	i	-10	i
CCCCOCCCn1c(N)c(C(=O)OC(C)COC)c2nc3ccccc3nc21 (configuration not stated)	-0.92	i	-11*	i	-1	i
CCN(CC(=O)Nc1ccc(C#N)c(Cl)c1)CC(=O)NC(C)(C)C	-1.8	i	i	i	-2	i
CN1CCN(c2cc(N3CCCC3)c([N+](=O)[O-])cc2F)CC1	-0.32	i	i	9*	-12	i
O=C1NC(=S)N(c2ccccc2F)C(=O)/C1=C\c1cccs1	1.6	i	i	i	22*	i
COC(=O)C1=C(c2c(C)noc2C)C[C@@H]2CC[C@H]1N2C(=O)NCCOc1ccc(OC)cc1	.	.	i	.	.	.
CCN(CC)c1ccc(/C=C2\C(=O)NC(=S)N(C)C2=O)o1	-4.6	7*	i	i	-7	i
Cc1ccc(OC(F)F)c(N2C(=O)C3C4CCC(O4)C3C2=O)c1 (configuration not stated)	.	.	i	.	.	.
CCc1cccc(CC)c1NC(=S)N1CC2CC(C1)c1cccc(=O)n1C2 (configuration not stated)	0.18	i	i	i	-6	i
CCN1/C(=C\C=C\C2=[N+](CC)c3ccccc3C2(C)C)C(C)(C)c2ccccc21	i	21*	i	i	-56	i
O=[N+]([O-])c1ccc(N2CCCCC2)c2ncccc12	-0.098	i	i	i	-6	i
Cc1nc2ccccc2c(=O)n1-c1cc([N+](=O)[O-])cc([N+](=O)[O-])c1	.	i	i	i	4.7*	i
CN(CC=CCN(C)P(=S)(N1CC1)N1CC1)P(=S)(N1CC1)N1CC1	.	.	i	.	.	.
CC[n+]1c(/C=C/N(C)c2ccccc2)sc2ccc(Cl)cc21	-1.7	6*	i	i	-23	i
CCCN1CCC[C@@H](c2cccc(O)c2)C1	.	.	i	.	.	.
c1ccc(C[n+]2ccccc2)cc1	.	7*	i	i	-7	i
COc1ccc(N=Nc2c(O)[nH]c(=S)[nH]c2=O)cc1	-0.012	i	i	i	2	i
N#CC(C#N)=Cc1ccc(-c2ccccc2)o1	i	7*	.	i	-22	i
CC1(C)CN(S(=O)(=O)OCC(Cl)(Cl)Cl)C(=O)N1	.	i	i	i	-3	i
O=[N+]([O-])c1ccccc1-c1cc(-c2ccccc2)cc(-c2ccccc2)[n+]1Cc1ccccc1Cl	.	8*	.	i	-30	-8*
Cc1c(C(=O)c2ccccc2)c2ccccc2n1C	-2.7	i	i	i	-12	i
CCCCCn1c(=O)c(C(=O)Nc2ccccn2)c(O)c2ccccc21	.	i	i	i	-4	-7.4*
COC(=O)C1C2c3ccccc3OC1(C)N=c1s/c(=C/c3cn(C)nc3C)c(=O)n12 (configuration not stated)	-0.12	i	i	i	0	i
N#CC(C#N)=NNc1ccc(-n2ccc(C(F)(F)F)n2)cc1	-0.022	7*	i	i	-36	i
CC1CC2(C)C(CCC3C2CCC2(C)C(OP(=O)(N4CC4)N4CC4)CCC32)CC1=O (configuration not stated)	.	.	i	.	.	.
